The values below come from publication PMC11673187 (JACS Au, 2024).

For assay [1], the system named is Nbs bearing click handles (Nb6EPEG4DBCO and NbALFAbiotinN3). The experiment in a line: Assessment of click chemistry. Particulars: Gly vs Ahx linker; azide vs alkyne pairing; S4A-C. The method in brief: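 Click cross-linking run at room temperature in TBS with 10 µM of each nanobody bearing a click handle (DBCO or azide), with or without equimolar dimeric template peptide. Quenched with 500 µM GGG-Lys(azide) peptide, then denatured in Laemmli buffer with 100 mM DTT at 95 °C. Products resolved on 15% polyacrylamide gels and stained. High-MW cross-linked band quantified by densitometry, normalized to a control quenched at T = 0.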

The target in assay [2] is T1, PTHR1 (Homo sapiens, UniProt Q03431).
T1 sequence (Q03431 27-593): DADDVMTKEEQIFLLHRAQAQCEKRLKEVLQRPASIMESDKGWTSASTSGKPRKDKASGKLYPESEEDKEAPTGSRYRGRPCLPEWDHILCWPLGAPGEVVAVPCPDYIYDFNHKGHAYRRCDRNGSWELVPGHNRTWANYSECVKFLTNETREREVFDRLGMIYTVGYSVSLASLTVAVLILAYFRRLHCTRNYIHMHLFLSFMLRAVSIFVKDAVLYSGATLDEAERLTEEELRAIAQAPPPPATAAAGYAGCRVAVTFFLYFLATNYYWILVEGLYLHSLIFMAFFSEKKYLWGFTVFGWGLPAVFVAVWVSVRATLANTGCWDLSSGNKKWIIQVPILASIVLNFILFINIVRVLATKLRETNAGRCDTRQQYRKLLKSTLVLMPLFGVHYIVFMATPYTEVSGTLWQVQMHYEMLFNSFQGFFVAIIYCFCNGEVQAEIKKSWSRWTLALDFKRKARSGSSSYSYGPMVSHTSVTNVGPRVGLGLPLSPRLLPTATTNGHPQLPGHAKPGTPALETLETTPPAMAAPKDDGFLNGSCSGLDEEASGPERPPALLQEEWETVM
Briefly: PTHR1-mediated signaling via Gαs/cAMP. Format: cell-based. Particulars: DPahx 300 nM with various concentrations of Nb-PTH conjugates; Figure 3D, S8. The gist of the method:
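HEK293 cells stably expressing PTHR1 and a cAMP luminescence reporter, grown in DMEM with 10% FBS and Pen-Strep, mycoplasma-free. Varying concentrations of the complementary azide and DBCO nanobody–PTH fragment conjugates added with or without 300 nM dimeric peptide. Luminescence normalized to the maximum for the conjugate pair alone; technical replicates in a representative experiment.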

Assay [3] has as its target T1, PTHR1. Particulars: fragments of PTH1–34; cited from earlier work.
The conditions of assay [4]: metal-free, absence of proximity enforcing conditions; cited from earlier work.

Turning to CQADQEAKELARQISGSRLEEELRRRLTE [DPgly], the cross-linking kinetics result in assay [1] is recorded as “no major differences observed”.

With CQADQEAKELARQISZSRLEEELRRRLTE [DPahx], the cross-linking kinetics result in assay [1] is reported as “no major differences observed”. Further, the “DP-potentiated activation of PTHR1” value in assay [2] was “DP-potentiated activation of PTHR1”.

On to “PTH12–34: fragment of PTHR1 agonist peptide PTH1–34 (GKHLNSMERVEWLRKKLQDVHNF; Parathyroid hormone; UniProt P01270 43-65, looked up, fragment)”, for which the “activity of PTHR1 agonist fragments” value in assay [3] is “weakly active or inactive”.

dibenzylcyclooctyne [DBCO]: the DBCO-azide cycloaddition rate in assay [4] is given as about 1 M^–1S^1–.
